We go through 25 compounds from ChEMBL document CHEMBL1806417, “Antiproliferative activity and QSAR studies of a series of new 4-aminomethylidene derivatives of some pyrazol-5-ones” (Bioorg Med Chem Lett, 2011).

Assay [1] concerns MDA-MB-361. The assay is described as follows: Antiproliferative activity against human MDA-MB-361 cells assessed as cell survival after 72 hrs by MTT assay. It is filed as functional, cell-based. The note with it: MDA-MB-361, 72 h. The procedure, abridged: (§1)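 Monolayer cultures in RPMI-1640 with L-glutamine (3 mM), 10% heat-inactivated FBS, 25 mM Hepes, pH 7.2, and extra glucose (1.11 g/L), at 37°C and 5% CO2. Seeding was 7000 cells/well for MDA-MB-361 and 3000 cells/well for MDA-MB-453. After 24 h, five two-fold dilutions were added for 72 h. MTT readout (Ohno–Abe modification). IC50 was read from the survival-versus-concentration curve; mean ± SD of three independent experiments.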

Assay [2] has as its system MDA-MB-453. The assay is described as follows: Antiproliferative activity against human MDA-MB-453 cells assessed as cell survival after 72 hrs by MTT assay. It is filed as functional, cell-based. Particulars: MDA-MB-453, 72 h. The method, boiled down: as §1
The test system of assay [3] is MDA-MB-453. The assay is described as follows: Cell cycle arrest in human MDA-MB-453 cells assessed as accumulation at sub-G1 phase at 2 times IC50 after 24 hrs using propidium iodide staining by flow cytometry. The assay is classed as functional, cell-based. The method, boiled down: (§2)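 Cells were seeded at 3 × 10⁵ per well and treated or left untreated for 24 h. They were trypsinized and fixed overnight in ice-cold 70% ethanol at -20°C, then washed in PBS. RNase was applied at 37°C for 30 min, followed by propidium iodide for at least 30 min. DNA content and cell-cycle distribution were measured by FACScan flow cytometry on at least 10,000 cells per sample.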

In assay [4] the test system is MS-1. The assay is described as follows: Antiangiogenic activity in mouse MS1 cells assessed as inhibition tube-like structure formation at 10 uM after 12 hrs by microscopy.
Assay [5] has as its system MS-1. As to the kind of experiment: Antiangiogenic activity in mouse MS1 cells assessed as inhibition tube-like structure formation at 3 uM after 12 hrs by microscopy. The assay is classed as functional, cell-based.
For assay [6], the system named is MS-1. The assay is described as follows: Antiangiogenic activity in mouse MS1 cells assessed as inhibition tube-like structure formation at 30 uM after 12 hrs by microscopy. It is filed as functional, cell-based.
Assay [7] concerns MDA-MB-361. As to the kind of experiment: Cell cycle arrest in human MDA-MB-361 cells assessed as accumulation at sub-G1 phase at 2 times IC50 after 24 hrs using propidium iodide staining by flow cytometry (Rvb =2.21 %). The assay is classed as functional. The procedure, abridged: as §2
Assay [8] relates to MDA-MB-361. The assay is described as follows: Cell cycle arrest in human MDA-MB-361 cells assessed as accumulation at G1 phase at 2 times IC50 after 24 hrs using propidium iodide staining by flow cytometry (Rvb =64.36 %). It is filed as functional. The procedure, abridged:
as §2

The test system of assay [9] is MDA-MB-361. As to the kind of experiment: Cell cycle arrest in human MDA-MB-361 cells assessed as accumulation at S phase at 2 times IC50 after 24 hrs using propidium iodide staining by flow cytometry (Rvb =15.72 %). It is filed as functional. The procedure, abridged:
as §2

In assay [10] the test system is MDA-MB-361. As to the kind of experiment: Cell cycle arrest in human MDA-MB-361 cells assessed as accumulation at G2/M phase at 2 times IC50 after 24 hrs using propidium iodide staining by flow cytometry (reference value: 14.15 %). It is filed as functional. The method, boiled down:
as §2

For assay [11], the system named is MS-1. As to the kind of experiment: Antiangiogenic activity in mouse MS1 cells assessed as inhibition tube-like structure formation at 3 uM after 12 hrs by microscopy.
Assay [12] relates to MS-1. The assay is described as follows: Antiangiogenic activity in mouse MS1 cells assessed as inhibition tube-like structure formation at 10 uM after 12 hrs by microscopy. The assay is classed as functional, cell-based.

Each structure is given as a SMILES string. Activity calls are given as the source filed them. The rule behind the calls is not given here.

For the compound `O=C(O)[C@H](Cc1c[nH]c2ccccc12)N/C=C1\C(=O)N(c2ccccc2)N=C1c1ccccc1`, the IC50 stood at 33.9 µM in assay [1] and 9.75 µM in [2]. Further, the outcome in [3] was Active. Besides, in [4], the outcome was inactive.

`O=C(O)[C@H](Cc1ccccc1)N/C=C1\C(=O)N(c2ccccc2)N=C1c1ccccc1`: the IC50 in assay [1] worked out at 11.5 µM; in assay [2] it was 10.4 µM. The result in assay [3] and in assay [5] was Active.

With `CSC[C@H](N/C=C1\C(=O)NN=C1c1ccccc1)C(=O)O`, the concentration for half-maximal inhibition (IC50) in assay [1] is 97.4 µM; in assay [2], 105 µM. Moreover, the outcome in assay [6] was Active.

For `Cc1cc(N/C=C2\C(=O)NN=C2c2ccccc2)n[nH]1`, the IC50 in assay [1] amounted to 96 µM; in assay [2], 93 µM. Moreover, the result in assay [6] was Active.

Take `Cc1cc(N/C=C2\C(=O)N(c3ccccc3)N=C2c2ccccc2)n[nH]1`: the IC50 in [1] was found to be 9.98 µM; in [2] it was 10.2 µM. Further, the Activity in assay [7] is on record as 19.43%; in assay [8], 46.79%; in [9], 11.64%; in assay [10], 14.12%. In addition, the outcome in [3] and in assay [5] was Active.

For the compound `CSC[C@H](N/C=C1\C(=O)N(c2ccccc2)N=C1c1ccccc1)C(=O)O`, the IC50 in assay [1] turned out to be 14.2 µM; in assay [2] it was 9.46 µM. Besides, the result in assay [3] was Active. Moreover, in assay [11], the result was inactive.

Regarding `O=C1NN=C(c2ccccc2)/C1=C/N[C@@H](Cc1ccc(O)cc1)C(=O)O`, the IC50 in assay [1] is 61.1 µM; in assay [2], 29.8 µM. Also, the result in assay [4] was inactive.

Regarding `O=C(O)[C@@H](Cc1ccccc1)N/C=C1\C(=O)N(c2ccccc2)N=C1c1ccccc1`, the IC50 in [1] amounted to 11.9 µM; in assay [2], 9.66 µM. In addition, the outcome in assay [3] was Active. Besides, in [11], the result was inactive.

Turning to `O=C1/C(=C\Nc2cc(-c3ccco3)[nH]n2)C(c2ccccc2)=NN1c1ccccc1`, the IC50 worked out at 13.4 µM in assay [1] and 12.4 µM in [2]. Besides, the Activity in assay [7] is recorded as 21.95%; in [8], 51.38%; in assay [9], 7.33%; in assay [10], 13.9%. Also, the result in assay [3] and in [5] was Active.

For the compound `O=C1/C(=C\Nc2cc(-c3ccccc3)[nH]n2)C(c2ccccc2)=NN1c1ccccc1`, the IC50 came to 12.2 µM in assay [1] and 8.75 µM in assay [2]. Besides, the result in [3] and in assay [5] was Active.

In the case of `O=C(O)[C@H](CO)N/C=C1\C(=O)N(c2ccccc2)N=C1c1ccccc1`, the IC50 was 52.8 µM in assay [1] and 49 µM in [2]. In addition, the result in assay [3] was Active. Further, in [4], the result was inactive.

`O=C1NN=C(c2ccccc2)/C1=C/N[C@@H](Cc1ccccc1)C(=O)O`: the IC50 turned out to be 67 µM in assay [1] and 94.8 µM in assay [2]. In addition, the result in [4] was inactive.

Regarding `O=C1NN=C(c2ccccc2)/C1=C/N[C@@H](CO)C(=O)O`, the IC50 in assay [1] was 105 µM; in assay [2] it was 23.7 µM. For the same compound, in assay [6], the result was Active.

With `CCOC(=O)c1c[nH]nc1N/C=C1\C(=O)N(c2ccccc2)N=C1c1ccccc1`, the IC50 was 24.7 µM in assay [1] and 19.4 µM in assay [2]. Also, the result in assay [3] was Active. For the same compound, the result in assay [11] was inactive.

On to `O=C(O)[C@H](Cc1c[nH]cn1)N/C=C1\C(=O)N(c2ccccc2)N=C1c1ccccc1`, for which the values for the IC50 in [1] and in assay [2] were 87.2 µM and 71.1 µM, respectively. Besides, in [3], the outcome was Active. The result in assay [6] was inactive.

Regarding `O=C1NN=C(c2ccccc2)/C1=C/N[C@@H](Cc1c[nH]c2ccccc12)C(=O)O`, the IC50 is 93.6 µM in assay [1] and 41.7 µM in assay [2]. In addition, in [6], the outcome was Active.

As to `O=C(O)[C@H](Cc1ccc(O)cc1)N/C=C1\C(=O)N(c2ccccc2)N=C1c1ccccc1`, the half-maximal inhibitory concentration (IC50) stood at 24.8 µM in assay [1] and 10.9 µM in assay [2]. Further, the result in assay [3] was Active. For the same compound, the outcome in [11] was inactive.

For the compound `O=C1NN=C(c2ccccc2)/C1=C/Nc1cc(-c2ccco2)[nH]n1`, the IC50 in [1] was 63.7 µM; in [2], 20.9 µM. In addition, in [4], the outcome was inactive.

Turning to `O=C1/C(=C\Nc2cc[nH]n2)C(c2ccccc2)=NN1c1ccccc1`, the IC50 in assay [1] came to 51 µM; in [2], 34.7 µM. Further, the Activity in [7] is 21.55%; in [8] it was 47.94%; in [9], 7.81%; in assay [10] it was 15.58%. For the same compound, the result in assay [3] and in assay [12] was Active.

On to `O=C1NN=C(c2ccccc2)/C1=C/Nc1cc[nH]n1`, for which the IC50 in [1] was 95.3 µM; in assay [2], 74.9 µM. In addition, the outcome in [6] was inactive.

Turning to `CSCC[C@H](N/C=C1\C(=O)NN=C1c1ccccc1)C(=O)O`, the results for the concentration for half-maximal inhibition (IC50) in assay [1] and in [2] were 105 µM and 42.1 µM, respectively. Also, in [6], the outcome was Active.

On to `O=C1NN=C(c2ccccc2)/C1=C/Nc1cc(-c2ccccc2)[nH]n1`, for which the values for the IC50 in assay [1] and in assay [2] were 42.7 µM and 11.5 µM, respectively. For the same compound, in [4], the outcome was inactive.

Consider `CCOC(=O)c1c[nH]nc1N/C=C1\C(=O)NN=C1c1ccccc1`, for which the IC50 in assay [1] worked out at 121 µM; in [2], 74.6 µM. Further, the result in [11] was inactive.

As for `CSCC[C@H](N/C=C1\C(=O)N(c2ccccc2)N=C1c1ccccc1)C(=O)O`, the values for the half-maximal inhibitory concentration (IC50) in assay [1] and in assay [2] were 12.5 µM and 9.43 µM, respectively. In [3], the outcome was Active. The outcome in assay [11] was inactive.

In the case of `O=C1NN=C(c2ccccc2)/C1=C/N[C@@H](Cc1c[nH]cn1)C(=O)O`, the IC50 in assay [1] came to 113 µM; in assay [2], 73.9 µM. The outcome in assay [6] was Active.
